Assay results from different studies.
Each line is one published result; the experiments were not run side by side.
Cell line: PC-3
Effect on: cell growth or viability

Compound	test	setting	inhibition
O=C(CN1C(=O)/C(=C/C2CC2)SC1=S)Nc1ccccc1	MTT	10 µM	24.1%
COc1ccccc1/C=C/C(=O)c1ccc(OC)c(S(N)(=O)=O)c1	SRB	10 µM	52%
Cn1cnnc1-c1cccc(NC(=O)C2CCCN(C(=O)c3cc(C(F)(F)F)cc(C(F)(F)F)c3)C2)c1 (stereo not drawn)	WST-1	100 µM	0%
COc1ccc(C(=O)/C=C/c2cccc(Br)c2)cc1S(N)(=O)=O	SRB	10 µM	135%
O=C(CN1C(=O)/C(=C/c2ccc([N+](=O)[O-])cc2)SC1=S)Nc1ccccc1	MTT	10 µM	16.6%
COc1ccc(C(=O)/C=C/c2cc3c(cc2Br)OCO3)cc1S(N)(=O)=O	SRB	10 µM	98%
COC(=O)c1cccc(NC(=O)C2CCCN(C(=O)c3cc(C(F)(F)F)cc(C(F)(F)F)c3)C2)c1 (stereo not drawn)	WST-1	100 µM	0%
COc1ccc(C(=O)/C=C/c2cccc3ccccc23)cc1S(N)(=O)=O	SRB	10 µM	87%
O=C(CN1C(=O)/C(=C/c2cccc(F)c2)SC1=S)Nc1ccccc1	MTT	10 µM	18.9%
CC(=O)c1cccc(NC(=O)C2CCCN(C(=O)c3cc(C(F)(F)F)cc(C(F)(F)F)c3)C2)c1 (stereo not drawn)	WST-1	100 µM	0%
O=C(CN1C(=O)/C(=C/c2ccc(F)cc2)SC1=S)Nc1ccccc1	MTT	10 µM	27.7%
O=C(Nc1cccc(Cc2ccccc2)c1)C1CCCN(C(=O)c2cc(C(F)(F)F)cc(C(F)(F)F)c2)C1 (stereo not drawn)	WST-1	100 µM	0%
COc1cc(CNC(=O)CCCC/C=C/C(C)C)ccc1O	SRB	10 µM	19%
O=C(CN1C(=O)/C(=C/c2ccccc2)SC1=S)Nc1ccccc1	MTT	10 µM	43.8%
COC(=O)c1cc(-c2cccc(NC(=O)C3CCCN(C(=O)c4cc(C(F)(F)F)cc(C(F)(F)F)c4)C3)c2)co1 (stereo not drawn)	WST-1	100 µM	0%
